From ChEMBL document CHEMBL1121744, “Synthesis and antihypertensive activity of a series of 8-substituted 1-oxa-3,8-diazaspiro[4.5]decan-2-ones” (J Med Chem, 1981)
Values joined by “and” are separate entries in the source; they are usually repeats but may differ in a detail not shown here. Equal values may be shown once. Blank lines part the entries; values can stand above or below the compound they belong to. Active and inactive are the calls of the source. No cut-off for these calls is given here.

Experiments:
Rattus norvegicus [1] = assay: Antihypertensive activity as percentage fall in systolic blood pressure in spontaneously hypertensive rats after a period of 1 hr for a dose of 50 mg/kg; type: functional, Artery
Method in brief: (§1)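 Male Okamoto-Aoki SHR, trained, in groups of four matched for mean systolic pressure; one group per run received water vehicle. Oral dosing in water (0.1 mL per 10 g) on two consecutive mornings. After the day-2 dose, rats were restrained at 30.0 ± 1.0 °C. Systolic pressure was read by tail cuff (inflated to 300 mmHg, first pulse) at 1–4 h. % fall is versus the untreated control group, by 1-tail t test (p ≤ 0.05).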

Rattus norvegicus [2] = assay: Percentage fall in systolic blood pressure in spontaneously hypertensive rats after 3 h following 50 mg/kg p.o.; type: functional, Artery; conditions: route oral; method in brief: as §1
Rattus norvegicus [3] = assay: The antihypertensive activity as percentage fall in systolic blood pressure in spontaneously hypertensive rats after a period of 4 hr for a dose of 50 mg/kg po
[4] = target: T1, Adrenergic receptor alpha-1 (Rattus norvegicus, UniProt P15823+P23944+P43140); assay: Antagonistic potency of compound for Alpha-1 adrenergic receptor; type: functional
T1 sequence (P15823 whole entry): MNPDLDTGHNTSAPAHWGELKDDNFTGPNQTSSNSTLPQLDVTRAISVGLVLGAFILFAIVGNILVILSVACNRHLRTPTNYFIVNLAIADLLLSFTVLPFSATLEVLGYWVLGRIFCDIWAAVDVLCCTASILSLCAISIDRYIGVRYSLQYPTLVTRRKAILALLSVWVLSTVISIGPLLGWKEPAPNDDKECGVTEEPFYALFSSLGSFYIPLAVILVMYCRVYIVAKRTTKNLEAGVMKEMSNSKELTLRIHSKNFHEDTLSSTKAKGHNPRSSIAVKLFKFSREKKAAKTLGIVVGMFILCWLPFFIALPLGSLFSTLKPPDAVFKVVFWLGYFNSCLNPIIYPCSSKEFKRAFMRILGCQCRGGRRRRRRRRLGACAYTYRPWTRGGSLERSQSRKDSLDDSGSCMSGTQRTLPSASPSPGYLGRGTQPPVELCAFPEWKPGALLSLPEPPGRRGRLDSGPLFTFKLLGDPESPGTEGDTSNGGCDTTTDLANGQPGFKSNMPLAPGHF
T1 sequence (P23944 whole entry): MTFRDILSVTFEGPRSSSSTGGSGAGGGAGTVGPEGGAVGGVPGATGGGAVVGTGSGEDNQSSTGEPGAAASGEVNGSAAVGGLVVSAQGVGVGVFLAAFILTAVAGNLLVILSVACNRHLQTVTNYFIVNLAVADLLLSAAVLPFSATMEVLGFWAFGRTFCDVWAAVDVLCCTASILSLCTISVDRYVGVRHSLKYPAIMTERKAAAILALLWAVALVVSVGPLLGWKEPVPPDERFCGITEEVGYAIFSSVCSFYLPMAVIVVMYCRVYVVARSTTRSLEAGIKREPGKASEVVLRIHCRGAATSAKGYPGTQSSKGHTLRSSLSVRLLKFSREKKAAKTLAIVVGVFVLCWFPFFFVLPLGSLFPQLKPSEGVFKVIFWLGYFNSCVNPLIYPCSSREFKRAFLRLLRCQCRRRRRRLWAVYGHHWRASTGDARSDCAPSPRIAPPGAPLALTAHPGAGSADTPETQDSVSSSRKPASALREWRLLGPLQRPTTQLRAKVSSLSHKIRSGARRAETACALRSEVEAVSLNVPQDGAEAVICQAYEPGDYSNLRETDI
T1 sequence (P43140 whole entry): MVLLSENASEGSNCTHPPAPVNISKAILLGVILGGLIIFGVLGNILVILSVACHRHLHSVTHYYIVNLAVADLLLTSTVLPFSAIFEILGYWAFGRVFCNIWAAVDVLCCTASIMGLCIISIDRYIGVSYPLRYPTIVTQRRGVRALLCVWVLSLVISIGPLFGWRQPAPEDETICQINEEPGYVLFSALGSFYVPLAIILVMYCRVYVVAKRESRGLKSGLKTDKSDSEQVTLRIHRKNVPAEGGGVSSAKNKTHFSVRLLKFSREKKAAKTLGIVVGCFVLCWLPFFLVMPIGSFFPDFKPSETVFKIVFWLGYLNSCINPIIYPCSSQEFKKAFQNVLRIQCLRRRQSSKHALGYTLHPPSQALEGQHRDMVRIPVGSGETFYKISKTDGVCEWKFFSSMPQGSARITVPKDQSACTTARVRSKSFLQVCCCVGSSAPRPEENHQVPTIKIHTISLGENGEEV

Rattus norvegicus [5] = assay: The antihypertensive activity as percentage fall in systolic blood pressure in spontaneously hypertensive rats after a period of 3 hr for a dose of 50 mg/kg po
Rattus norvegicus [6] = assay: The antihypertensive activity as percentage fall in systolic blood pressure in spontaneously hypertensive rats after a period of 2 hr for a dose of 50 mg/kg po
[7] = target: T2, Adrenergic receptor alpha-2 (Rattus norvegicus, UniProt P22086+P19328+P22909); assay: Antagonistic potency of compound for Alpha-2 adrenergic receptor; type: functional
T2 sequence (P22086 whole entry): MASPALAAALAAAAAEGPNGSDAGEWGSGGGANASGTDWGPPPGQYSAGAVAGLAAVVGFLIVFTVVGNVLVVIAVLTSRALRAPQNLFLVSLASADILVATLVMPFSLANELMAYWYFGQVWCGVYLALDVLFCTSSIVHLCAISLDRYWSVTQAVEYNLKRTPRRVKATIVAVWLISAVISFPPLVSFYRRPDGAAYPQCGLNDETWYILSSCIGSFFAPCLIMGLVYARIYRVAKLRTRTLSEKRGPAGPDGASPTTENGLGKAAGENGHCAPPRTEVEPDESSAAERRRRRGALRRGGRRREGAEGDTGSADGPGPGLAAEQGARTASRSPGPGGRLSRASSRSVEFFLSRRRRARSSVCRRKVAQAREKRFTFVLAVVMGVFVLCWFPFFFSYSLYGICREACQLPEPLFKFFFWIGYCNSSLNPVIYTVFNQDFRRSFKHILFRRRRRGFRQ
T2 sequence (P19328 whole entry): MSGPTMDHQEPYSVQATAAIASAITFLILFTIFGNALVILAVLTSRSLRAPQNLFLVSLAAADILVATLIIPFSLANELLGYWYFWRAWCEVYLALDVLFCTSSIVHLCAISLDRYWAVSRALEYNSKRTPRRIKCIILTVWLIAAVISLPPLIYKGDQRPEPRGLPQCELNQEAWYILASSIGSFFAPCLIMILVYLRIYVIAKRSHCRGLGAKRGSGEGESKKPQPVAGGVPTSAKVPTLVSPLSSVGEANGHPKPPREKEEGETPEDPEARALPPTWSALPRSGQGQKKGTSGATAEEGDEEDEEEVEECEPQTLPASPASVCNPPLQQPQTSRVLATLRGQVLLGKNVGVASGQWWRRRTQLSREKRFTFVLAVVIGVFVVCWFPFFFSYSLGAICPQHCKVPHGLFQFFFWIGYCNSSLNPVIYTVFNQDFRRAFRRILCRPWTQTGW
T2 sequence (P22909 whole entry): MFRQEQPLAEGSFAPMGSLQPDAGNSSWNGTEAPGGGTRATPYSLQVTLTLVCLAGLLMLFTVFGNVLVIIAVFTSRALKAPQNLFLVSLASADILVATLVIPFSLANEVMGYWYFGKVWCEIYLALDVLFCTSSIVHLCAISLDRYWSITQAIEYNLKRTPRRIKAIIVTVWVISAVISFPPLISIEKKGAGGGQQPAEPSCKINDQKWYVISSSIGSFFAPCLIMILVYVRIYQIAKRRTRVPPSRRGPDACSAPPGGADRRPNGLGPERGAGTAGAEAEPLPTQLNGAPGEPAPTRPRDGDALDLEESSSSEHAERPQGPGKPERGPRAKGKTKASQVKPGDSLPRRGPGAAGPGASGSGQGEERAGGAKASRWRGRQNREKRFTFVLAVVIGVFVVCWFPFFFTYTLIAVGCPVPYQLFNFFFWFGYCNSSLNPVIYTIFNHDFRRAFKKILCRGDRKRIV

Rattus norvegicus [8] = assay: The antihypertensive activity as percentage fall in systolic blood pressure in spontaneously hypertensive rats after a period of 1 hr for a dose of 50 mg/kg po
Rattus norvegicus [9] = assay: Percentage fall in systolic blood pressure in spontaneously hypertensive rats after 2 hr following 50 mg/kg p.o.; type: functional, Artery; conditions: route oral, 50 mg/kg; method in brief: as §1
[10] = (§2) Distribution coefficient between 1-Octanol and phosphate buffer at pH7.4; type: physicochemical; conditions: 1-octanol/phosphate buffer, pH 7.4
Method in brief: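 Octanol/buffer distribution measured at pH 7.4 in phosphate with sodium chloride. Either HPLC (0.004 M) or shake flask.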

Rattus norvegicus [11] = assay: The antihypertensive activity as percentage fall in systolic blood pressure in spontaneously hypertensive rats after a period of 4 hr for a dose of 75 mg/kg po; NS=Not significant; type: functional, organism-based; set-up: dose 75 mg/kg; conditions: Artery
Method in brief: (§3)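 Male Okamoto-Aoki SHR, trained, in groups of four matched for systolic pressure, with a concurrent vehicle control group. Oral dosing on two consecutive mornings, in water as solution or suspension at 0.1 mL/10 g. On day 2 rats were restrained at 30.0 ± 1.0 °C. Tail-cuff systolic pressure, four traces per rat, read at each hour. Per cent fall versus control; 1-tail t test, p ≤ 0.05.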

Rattus norvegicus [12] = assay: The antihypertensive activity as percentage fall in systolic blood pressure in spontaneously hypertensive rats after a period of 3 hr for a dose of 75 mg/kg po; NS=Not significant; type: functional, organism-based; set-up: dose 75 mg/kg; conditions: Artery; method in brief: as §3
Rattus norvegicus [13] = assay: The antihypertensive activity as percentage fall in systolic blood pressure in spontaneously hypertensive rats after a period of 2 hr for a dose of 100 mg/kg po; type: functional, Artery; method in brief: as §1
Rattus norvegicus [14] = assay: Antihypertensive activity as percentage fall in systolic blood pressure in spontaneously hypertensive rats after a period of 3 h for a dose of 50 mg/kg; type: functional, organism-based; set-up: dose 50 mg/kg; conditions: Artery; method in brief: as §1
Rattus norvegicus [15] = assay: The antihypertensive activity as percentage fall in systolic blood pressure in spontaneously hypertensive rats after a period of 3 hr for a dose of 100 mg/kg po; type: functional, Artery; method in brief: as §1
Rattus norvegicus [16] = assay: The antihypertensive activity as percentage fall in systolic blood pressure in spontaneously hypertensive rats after a period of 1 hr for a dose of 100 mg/kg po; type: functional, Artery; method in brief: as §1
Rattus norvegicus [17] = assay: The antihypertensive activity as percentage fall in systolic blood pressure in spontaneously hypertensive rats after a period of 4 hr for a dose of 100 mg/kg po; NS=Not significant; type: functional, organism-based; set-up: dose 100 mg/kg; conditions: Artery; method in brief: as §1
Rattus norvegicus [18] = assay: Antihypertensive activity as percentage fall in systolic blood pressure in spontaneously hypertensive rats after a period of 2 hr for a dose of 50 mg/kg; type: functional, organism-based; set-up: dose 50 mg/kg; conditions: Artery; method in brief: as §1
[19] = as §2; type: physicochemical; conditions: 1-octanol/phosphate buffer, pH 7.4; remark: listed apart in the source
Rattus norvegicus [20] = assay: Antihypertensive activity as percentage fall in systolic blood pressure in spontaneously hypertensive rats after a period of 1 hr for a dose of 50 mg/kg po; type: functional, organism-based; set-up: dose 50 mg/kg; conditions: Artery; method in brief: as §1
Rattus norvegicus [21] = assay: Antihypertensive activity as percentage fall in systolic blood pressure in spontaneously hypertensive rats after a period of 4 hr for a dose of 50 mg/kg; type: functional, organism-based; set-up: dose 50 mg/kg; conditions: Artery; method in brief: as §1

SMILES: CCC1NC(=O)OC12CCN(CCc1c[nH]c3ccccc13)CC2 (centres undefined)
Decrease in blood pressure (Rattus norvegicus [1]): 39%
Decrease in blood pressure (Rattus norvegicus [2]): 17%
Decrease in blood pressure (Rattus norvegicus [3]): 22%
pA2 [4]: 7.6
Decrease in blood pressure (Rattus norvegicus [5]): 17%
Decrease in blood pressure (Rattus norvegicus [6]): 27%
pA2 [7]: 6
Decrease in blood pressure (Rattus norvegicus [8]): 23%
Decrease in blood pressure (Rattus norvegicus [9]): 27% and 26%
logD [10]: 1.95

SMILES: CC(C)N1CC2(CCN(CCc3c[nH]c4ccccc34)CC2)OC1=O
Decrease in blood pressure (Rattus norvegicus [6]): 9%
Decrease in blood pressure (Rattus norvegicus [8]): 22%
logD [10]: 2.4
Decrease in blood pressure (Rattus norvegicus [11]): inactive
Decrease in blood pressure (Rattus norvegicus [12]): inactive

logD [19]: 1.21
SMILES: CC1NC(=O)OC12CCN(CC(O)C1COc3ccccc3O1)CC2 (centres undefined)
Decrease in blood pressure (Rattus norvegicus [13]): 15%
Decrease in blood pressure (Rattus norvegicus [14]): Not significant
Decrease in blood pressure (Rattus norvegicus [15]): 14%
Decrease in blood pressure (Rattus norvegicus [16]): 15%
Decrease in blood pressure (Rattus norvegicus [17]): inactive
Decrease in blood pressure (Rattus norvegicus [18]): Not significant
Decrease in blood pressure (Rattus norvegicus [20]): Not significant
Decrease in blood pressure (Rattus norvegicus [21]): Not significant
